# Test results from ChEMBL document CHEMBL5614452, “Synthesis and Optimization of Small Molecule Inhibitors of Prostate Specific Antigen” (ACS Med Chem Lett, 2024).
# Activity calls are given as the source filed them. No cut-off for these calls is given here.
# Tests used:
# [1] = Stability in DMEM/F-12 medium assessed as compound remaining at 10 uM after 8 hrs by LC-MS/MS analysis; assay type: physicochemical; conditions: read-out: Stability
# How it was run: (§1)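 Compound incubated in DMEM/F12 medium at 37 °C and sampled at 0, 8 and 24 h. Stability reported as percent of compound remaining.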
# [2] = Stability in DMEM/F-12 medium assessed as compound remaining at 10 uM after 24 hrs by LC-MS/MS analysis; assay type: physicochemical; how it was run: as §1
# Prothrombin = Prothrombin (Homo sapiens, UniProt P00734); assay: Inhibition of thrombin (unknown origin) by fluorescence based assay
# How it was run: (§2)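 Protease inhibition measured in biochemical enzyme assays, with the result reported as Ki.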
# [3] = Aqueous solubility of compound incubated for 1 hr by HPLC analysis; assay type: physicochemical
# Neutrophil elastase = target: T1, Neutrophil elastase (Homo sapiens, UniProt P08246); assay: Inhibition of neutrophil elastase (unknown origin) using 7-amino-4-trifluoromethyl-coumarin based peptide as substrate measured for 1 hr by fluorescence based microplate reader assay; how it was run: as §2
# T1 sequence (P08246 whole entry): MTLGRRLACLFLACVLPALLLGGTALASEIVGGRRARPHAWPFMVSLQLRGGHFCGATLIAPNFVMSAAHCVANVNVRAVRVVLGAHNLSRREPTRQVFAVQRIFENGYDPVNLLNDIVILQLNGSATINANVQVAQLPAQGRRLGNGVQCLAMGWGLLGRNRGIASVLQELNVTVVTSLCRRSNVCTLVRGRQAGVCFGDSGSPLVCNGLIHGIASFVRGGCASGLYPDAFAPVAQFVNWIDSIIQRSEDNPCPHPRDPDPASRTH
# [4] = Drug uptake in human HepG2 cells assessed as intracellular concentration per 10^9 cells at 10 uM incubated for 2 hrs by UHPLC-TSQ analysis; assay type: ADME, cell-based; conditions: hepg2, 2 h
# How it was run: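 HepG2 cells exposed to compound. Intracellular amount expressed as nmol per 10^9 cells, n = 4.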
# [5] = Cytotoxicity against human Ect1/E6E7 cells incubated for 1 to 3 hrs by MTT assay; assay type: toxicity, cell-based; conditions: time 1-3 hrs
# How it was run: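 Ect1/E6E7 human ectocervical cells exposed to compound for 1 or 3 h, with viability read by MTT assay. Nonoxynol-9 served as the positive cytotoxic control.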
# [6] = Inhibition of alpha-chymotrypsin (unknown origin) using N-Benzoyl-L-tyrosine ethyl ester as substrate preincubated for 5 mins followed by substrate addition and measured every 1 min for 10 mins by microplate reader assay; design: species or system Homo sapiens; how it was run: as §2
# [7] = target: T2, Prostate-specific antigen (Homo sapiens) (UniProt P07288); assay: Inhibition of recombinant human semen PSA at 0.000001 to 500 uM using Mu-HSSKLQAMC as substrate preincubated for 15 mins followed by substrate addition by fluorescence based assay; assay type: single protein; conditions: dose lower 1e-06 µM, dose upper 500.0 µM
# T2 sequence (whole entry): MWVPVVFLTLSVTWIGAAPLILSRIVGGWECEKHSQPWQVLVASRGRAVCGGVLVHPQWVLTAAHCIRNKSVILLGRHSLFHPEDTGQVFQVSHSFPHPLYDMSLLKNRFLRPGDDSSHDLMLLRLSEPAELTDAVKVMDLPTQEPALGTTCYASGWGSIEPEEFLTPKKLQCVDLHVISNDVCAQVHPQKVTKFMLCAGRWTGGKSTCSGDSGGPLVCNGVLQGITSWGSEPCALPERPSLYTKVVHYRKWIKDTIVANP
# How it was run: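 PSA inhibition in a biochemical assay. Compounds tested at 100 nM, 1 μM, 10 μM, 100 μM and 500 μM, plus a lower picomolar-level concentration. Compounds with no inhibition across this range were scored not active.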
# [8] = target: T3, Prostate-specific antigen (Homo sapiens, UniProt P07288); assay: Inhibition of recombinant human semen PSA using Mu-HSSKLQAMC as substrate preincubated for 15 mins followed by substrate addition by fluorescence based assay
# T3 sequence (P07288 whole entry): T2 sequence (whole entry)
smiles,measurement,setting,value
COc1ccc(-c2cc(N)n(C(=O)c3ccc4[nH]cnc4c3)n2)cn1,"remaining at 8 h, 10 µM",[1],~47%
same,Stability,[2],Unstable
same,Ki,Prothrombin,0.411 µM
same,solubility at 1 h,[3],27 µM
same,Ki,Neutrophil elastase,1180 µM
same,Drug uptake,[4],3.41 nmol
same,Activity,[5],Non-Toxic
same,Ki,[6],2.74 µM
COc1ccc(C(=O)n2nc(-c3cccnc3)nc2N)cc1OC,"remaining at 8 h, 10 µM",[1],~4%
same,Stability,[2],Unstable
CNc1cc(-c2ccc(OC)nc2)nn1C(=O)c1ccc(OC)c(OC)c1,inhibition,[7],inactive
Nc1n[nH]c(-c2cccnc2)n1,inhibition,[7],inactive
COc1cncc(-c2cc(N)n(C(=O)c3ccc(OC)c(OC)c3)n2)c1,inhibition,[7],inactive
COc1ccc(C(=O)n2nc(-c3ccncc3)cc2N)cc1OC,Ki,[8],104 µM
COc1ccc(CC(=O)n2nc(-c3cccnc3)nc2N)cc1OC,Ki,[8],308 µM
COc1ccc(-c2cc(N)n(C(=O)c3cc(OC)c(OC)c(OC)c3)n2)cn1,Ki,[8],367 µM
COc1ccc(-c2cc(N(C)C)n(C(=O)c3ccc(OC)c(OC)c3)n2)cn1,inhibition,[7],inactive
COc1ccc(Cn2nc(-c3cccnc3)nc2N)cc1OC,inhibition,[7],inactive
